Reference: ChEMBL document CHEMBL3864143, “Design, synthesis and biological evaluation of novel non-covalent piperidine-containing peptidyl proteasome inhibitors” (Bioorg Med Chem, 2016)
Active and inactive are the calls of the source. The calls are words filed in the database; no cut-off is given here.

Legend:
[1] = target: T1, Proteasome Macropain subunit MB1 (Homo sapiens, UniProt P28074); assay: Inhibition of chymotrypsin-like activity of human 20S proteasome preincubated for 15 mins followed by addition of Suc-Leu-Leu-Val-Tyr-AMC as substrate by fluorescence analysis
T1 sequence (P28074 whole entry): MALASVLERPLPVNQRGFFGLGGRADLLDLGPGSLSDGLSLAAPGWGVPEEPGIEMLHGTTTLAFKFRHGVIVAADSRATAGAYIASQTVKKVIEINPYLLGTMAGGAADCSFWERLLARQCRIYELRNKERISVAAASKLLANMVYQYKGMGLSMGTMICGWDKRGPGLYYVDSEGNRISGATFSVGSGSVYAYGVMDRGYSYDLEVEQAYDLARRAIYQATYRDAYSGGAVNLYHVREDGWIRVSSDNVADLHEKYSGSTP
Method in brief: (§1)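 Purified human proteasome (25 µg/mL working stock) in 100 mM Tris-HCl pH 8.0 preincubated 15 min with compound. Suc-LLVY-AMC added (50 µM as listed), AMC release followed by fluorescence increase at ex 355/em 460 nm. IC50 by sigmoidal variable-slope fit, mean of three independent determinations.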

[2] = Antiproliferative activity against human RPMI8226 cells measured after 72 hrs by MTS assay; type: functional, cell-based; details: RPMI-8226, 72 h
Method in brief: (§2)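 MM-1S seeded at 2×10^4/well and RPMI 8226 at 0.5×10^4/well, exposed to compounds for 72 h. MTS then added at 0.5 mg/mL final for 2–4 h, absorbance read at 490 nm with 690 nm background subtraction. Growth inhibition = (A_control − A_sample)/A_control; IC50 from nonlinear sigmoidal variable-slope dose-response fit.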

[3] = Antiproliferative activity against human MM1S cells measured after 72 hrs by MTS assay; type: functional, cell-based; details: MM1.S; method in brief: as §2
[4] = target: T2, Proteasome subunit beta type-5 (Mus musculus) (UniProt O55234); assay: Inhibition of chymotrypsin-like activity of 20S proteasome in mouse blood at 0.5 to 12.5 uM preincubated for 40 mins followed by addition of Suc-Leu-Leu-Val-Tyr-AMC as substrate relative to control; type: tissue-based
T2 sequence (whole entry): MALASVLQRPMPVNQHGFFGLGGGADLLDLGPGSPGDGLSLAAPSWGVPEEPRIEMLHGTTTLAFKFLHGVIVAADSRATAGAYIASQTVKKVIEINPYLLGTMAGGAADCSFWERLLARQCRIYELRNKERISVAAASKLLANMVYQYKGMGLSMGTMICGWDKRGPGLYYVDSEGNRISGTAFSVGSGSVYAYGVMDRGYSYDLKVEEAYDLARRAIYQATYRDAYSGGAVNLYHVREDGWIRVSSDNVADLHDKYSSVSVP
Method in brief: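 Whole blood from normal mice incubated 40 min with compound (compound:serum 1:50 by volume), centrifuged, cells lysed in 5 mM EDTA pH 8.0 at 4°C for 60 min. Lysate protein (Bradford, 100 µg) assayed in 20 mM HEPES pH 8.0, 0.5 mM EDTA, 0.05% SDS, 1% DMSO with 50 µM Suc-LLVY-AMC; fluorescence at ex 355/em 460 nm.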

[5] = Half life in mouse plasma at 2 uM by LC-MS/MS analysis; type: ADME, cell-free
Method in brief: (§3)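 Sodium-heparin mouse plasma or blood, pre-warmed to 37°C, spiked to 2 µM final from a 0.02 mM dosing solution in 0.05 M sodium phosphate with 0.5% BSA; duplicates held at 37°C. Time points quenched with acetonitrile, supernatant diluted 1:1 in water for LC-MS/MS. Percent remaining from analyte/internal-standard peak-area ratio versus time 0; T1/2 from single-phase exponential decay fit.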

[6] = Half life in mouse blood at 2 uM by LC-MS/MS analysis; type: ADME, tissue-based; method in brief: as §3
[7] = target: T1, Proteasome Macropain subunit MB1; assay: Inhibition of chymotrypsin-like activity of 20S proteasome (unknown origin) using succinyl-leu-leu-val-tyr-7-amino-4-methyl coumarin as substrate after 15 mins by fluorescent spectroscopic method; method in brief: as §1

IC50 [1] | inhibition [4] | half-life at 2 µM [5] | half-life at 2 µM [6] | IC50 [7] | Structure (SMILES) | IC50 [2] | IC50 [3]
3 nM | > 60% |  |  |  | O=C(Nc1ccccc1)C1CCN(C(=O)N[C@@H](CCc2ccccc2)C(=O)N[C@@H](CCc2ccccc2)C(=O)NCc2ccccc2Cl)CC1 | 18.5 nM | 20.2 nM
601 nM |  |  |  |  | C[C@H](NC(=O)N1CCC(C(=O)Nc2cnccn2)CC1)C(=O)N[C@@H](CCc1ccccc1)C(=O)NCc1ccccc1Cl |  | 
1.4 nM | > 60% | 7.25 h | 2.98 h |  | O=C(Nc1cccnc1)C1CCN(C(=O)N[C@@H](CCc2ccccc2)C(=O)N[C@@H](CCc2ccccc2)C(=O)NCc2ccccc2Cl)CC1 | 13.9 nM | 9.5 nM
14.7 nM |  |  |  |  | O=C(Nc1cnccn1)C1CCN(C(=O)N[C@@H](CCc2ccccc2)C(=O)N[C@@H](CCc2ccccc2)C(=O)NCc2ccccc2Cl)CC1 | 196 nM | 135 nM
 | Active |  |  |  | CC(C)C[C@H](NC(=O)[C@H](CCc1ccccc1)NC(=O)CN1CCOCC1)C(=O)N[C@@H](Cc1ccccc1)C(=O)N[C@@H](CC(C)C)C(=O)[C@@]1(C)CO1 [CARFILZOMIB] | 13.2 nM | 1.5 nM
16.9 nM |  |  |  |  | O=C(Nc1ccc(F)cc1)C1CCN(C(=O)N[C@@H](CCc2ccccc2)C(=O)N[C@@H](CCc2ccccc2)C(=O)NCc2ccccc2Cl)CC1 | 94.3 nM | 107 nM
344 nM |  |  |  |  | O=C(NC1CCN(C(=O)N[C@@H](Cc2ccccc2)C(=O)N[C@@H](CCc2ccccc2)C(=O)NCc2ccccc2Cl)CC1)c1cnccn1 |  | 
670 nM |  |  |  |  | C[C@H](NC(=O)N1CCC(NC(=O)c2cnccn2)CC1)C(=O)N[C@@H](CCc1ccccc1)C(=O)NCc1ccccc1Cl |  | 

More lines, now with the values behind:

Structure (SMILES) | IC50 [1] | inhibition [4] | half-life at 2 µM [5] | half-life at 2 µM [6] | IC50 [7] | IC50 [2] | IC50 [3]
O=C(NC1CCN(C(=O)N[C@@H](CCc2ccccc2)C(=O)N[C@@H](CCc2ccccc2)C(=O)NCc2ccccc2Cl)CC1)c1cnccn1 | 23.7 nM |  |  |  |  |  | 
O=C(Nc1cnccn1)C1CCN(C(=O)N[C@@H](Cc2ccccc2)C(=O)N[C@@H](CCc2ccccc2)C(=O)NCc2ccccc2Cl)CC1 | 153 nM |  |  |  |  |  | 
O=C(Nc1nccs1)C1CCN(C(=O)N[C@@H](CCc2ccccc2)C(=O)N[C@@H](CCc2ccccc2)C(=O)NCc2ccccc2Cl)CC1 | 4.3 nM | > 60% |  |  |  | 29.5 nM | 32.5 nM
COc1ccc2c(c1)C(CC(=O)N[C@@H](CC(C)C)C(=O)N[C@H](CC(C)C)C(=O)NCc1c(F)cccc1F)CC2=O (stereo not given in full) |  |  |  |  | 140 nM |  | 
O=C(Nc1ccccn1)C1CCN(C(=O)N[C@@H](CCc2ccccc2)C(=O)N[C@@H](CCc2ccccc2)C(=O)NCc2ccccc2Cl)CC1 | 2.4 nM | > 60% |  |  |  | 24.7 nM | 22.2 nM
CC(C)C[C@H](NC(=O)N1CCC(NC(=O)c2cnccn2)CC1)C(=O)N[C@@H](CCc1ccccc1)C(=O)NCc1ccccc1Cl | 45.7 nM |  |  |  |  |  | 
CC(C)C[C@H](NC(=O)N1CCC(C(=O)Nc2cnccn2)CC1)C(=O)N[C@@H](CCc1ccccc1)C(=O)NCc1ccccc1Cl | 16.6 nM |  |  |  |  | 371 nM | 261 nM
COc1ccc(NC(=O)C2CCN(C(=O)N[C@@H](CCc3ccccc3)C(=O)N[C@@H](CCc3ccccc3)C(=O)NCc3ccccc3Cl)CC2)cc1 | 15.7 nM |  |  |  |  | 84.6 nM | 92.9 nM
